Series [1] relates to Mus musculus. Put plainly: In vivo activation of Nrf2 in APAP-induced liver injury in C57BL/6 mouse assessed as increase in NQO1 protein expression level at 10 to 100 mg/kg, ip administered for 7 consecutive days followed by APAP challenge 1 hr post last compound dose and measured after 24 hrs by Western blot analysis. Type of series: functional, organism-based. In short, it runs like this:
(§1)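 Female C57BL/6 mice (20–25 g, n = 10/group) received 10, 50 or 100 mg/kg/day ip in saline for 7 days. One hour after the last dose they received APAP 300 mg/kg in saline. Killed 24 h later. Serum ALT/AST by kit. Liver homogenates (pH 7.0 phosphate) used for GSH (A420, μmol/g protein), GST (A412, U/mg protein) and SOD. Liver also analyzed by western blot (β-actin normalized), qRT-PCR (GAPDH normalized) and H&E.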
(Immunoblotting shows a protein as a band on a membrane.)

In series [2] the test system is Mus musculus. Nature of the series: In vivo activation of Nrf2 in APAP-induced liver injury in C57BL/6 mouse assessed as increase in Nrf2 protein expression level at 10 to 100 mg/kg, ip administered for 7 consecutive days followed by APAP challenge 1 hr post last compound dose and measured after 24 hrs by Western blot analysis. The class given is functional, organism-based. In outline:
as §1

The target in series [3] is T1, Nuclear factor erythroid 2-related factor 2 (Homo sapiens) (UniProt Q16236).
T1 sequence (whole entry): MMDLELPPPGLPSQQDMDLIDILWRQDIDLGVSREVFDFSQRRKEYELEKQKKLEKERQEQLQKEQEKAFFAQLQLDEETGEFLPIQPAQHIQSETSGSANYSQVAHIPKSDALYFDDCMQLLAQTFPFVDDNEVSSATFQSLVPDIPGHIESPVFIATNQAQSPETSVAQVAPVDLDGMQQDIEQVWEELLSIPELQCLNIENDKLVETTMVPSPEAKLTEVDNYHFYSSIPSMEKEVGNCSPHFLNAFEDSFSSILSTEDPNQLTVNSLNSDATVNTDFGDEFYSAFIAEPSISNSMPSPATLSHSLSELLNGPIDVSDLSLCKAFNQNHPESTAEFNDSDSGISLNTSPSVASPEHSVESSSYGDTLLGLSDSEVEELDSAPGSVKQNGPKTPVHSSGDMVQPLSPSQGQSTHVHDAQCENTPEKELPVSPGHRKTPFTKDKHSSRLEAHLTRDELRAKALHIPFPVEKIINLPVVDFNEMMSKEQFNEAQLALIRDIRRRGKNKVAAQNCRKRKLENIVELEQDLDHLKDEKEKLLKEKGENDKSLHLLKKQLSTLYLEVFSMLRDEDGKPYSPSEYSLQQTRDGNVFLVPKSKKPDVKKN
Put plainly: Activation of Nrf2 in human LO2 cells assessed as increase in HO-1 mRNA expression level by qRT-PCR analysis. The class given is cell-based. In outline:
(§2)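 LO2 cells in DMEM with 10% FBS were exposed to 0, 2.5, 5, 10, 20 or 40 μM compound for 12 h. Transcripts measured by qRT-PCR: 40 cycles of 95 °C for 5 s and 60 °C for 30 s. Normalized to GAPDH and expressed as fold over the untreated control. Mean ± SD, n = 3.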

For series [4], the system named is Mus musculus. Put plainly: In vivo activation of Nrf2 in APAP-induced liver injury in C57BL/6 mouse assessed as increase in GCLM mRNA expression level administered ip for 7 consecutive days followed by APAP challenge 1 hr post last compound dose and measured after 24 hrs by qRT-PCR analysis. The class given is functional, organism-based. In short, it runs like this: as §1
In general terms: In qPCR the cycle at which signal appears reflects the starting amount.

The subject of series [5] is Mus musculus. Nature of the series: Hepatoprotective activity against APAP-induced liver injury in C57BL/6 mouse assessed as reduction in serum ALT levels administered ip for 7 consecutive days followed by APAP challenge 1 hr post last compound dose and measured after 24 hrs. The class given is functional, organism-based. In outline: as §1
Series [6] addresses T1, Nuclear factor erythroid 2-related factor 2 (Homo sapiens). Nature of the series: Activation of Nrf2 in human LO2 cells assessed as increase in NQO1 mRNA expression level by qRT-PCR analysis. Type of series: cell-based. In outline: as §2
The target is the same in series [7]. Nature of the series: Activation of Nrf2 in human HepG2-ARE-C8 cells assessed as induction of ARE-mediated luciferase activity at 0.01 uM after 24 hrs by luciferase reporter gene assay relative to control. The class given is cell-based. In outline: (§3)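 HepG2-ARE-C8 cells stably carrying ARE-luciferase, grown in DMEM with 10% FBS at 37 °C and 5% CO2. Seeded at 5 × 10^4 cells/well, left overnight, then given compound diluted from a 10 mM DMSO stock for 24 h. Cells lysed and luciferase read as RLU. Inductivity = (RLUtest − RLUblank)/(RLUcontrol − RLUblank), with DMSO as control. Mean ± SEM of three experiments.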
For orientation: Reporter assays use an easily measured gene product as a stand-in for the process of interest.

Series [8] deals with Mus musculus. Put plainly: In vivo activation of Nrf2 in APAP-induced liver injury in C57BL/6 mouse assessed as increase in HO-1 protein expression level at 10 to 100 mg/kg, ip administered for 7 consecutive days followed by APAP challenge 1 hr post last compound dose and measured after 24 hrs by Western blot analysis. Type of series: functional, organism-based. In short, it runs like this: as §1

Series [9] has as its system Mus musculus. Nature of the series: Hepatoprotective activity against APAP-induced liver injury in C57BL/6 mouse assessed as reduction in serum AST levels administered ip for 7 consecutive days followed by APAP challenge 1 hr post last compound dose and measured after 24 hrs. Type of series: functional, organism-based. In short, it runs like this: as §1
Series [10] addresses T1, Nuclear factor erythroid 2-related factor 2 (Homo sapiens). Put plainly: Activation of Nrf2 in human LO2 cells assessed as increase in GCLM mRNA expression level by qRT-PCR analysis. Type of series: cell-based. In short, it runs like this:
as §2

The target is the same in series [11]. Nature of the series: Activation of Nrf2 in human HepG2-ARE-C8 cells assessed as induction of ARE-mediated luciferase activity at 80 uM after 24 hrs by luciferase reporter gene assay relative to control. Type of series: cell-based. In outline:
as §3

The nature of series [12]: Lipophilicity, log D of the compound at pH 7.4 by potentiometric titration method. Type of series: physicochemical. To be noted: buffer. In short, it runs like this: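 Intrinsic aqueous solubility and logD at pH 7.4 determined by Avdeef-Bucher potentiometric titration on a pION Gemini Profiler.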
The target of series [13] is T1, Nuclear factor erythroid 2-related factor 2 (Homo sapiens). Nature of the series: Activation of Nrf2 in human LO2 cells cotreated with Nrf2 siRNA assessed as increase in NQO1 mRNA expression level at 20 uM by qRT-PCR analysis. Type of series: cell-based. In outline: (§4)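 LO2 cells plated at 7 × 10^5 per 60 mm dish and transfected with 50 nM Nrf2 siRNA (scrambled siRNA as control). After 24 h, fresh medium was added and cells grown a further 48 h. Then 20 μM compound for 12 h. Nrf2, NQO1, GCLM and HO-1 mRNA measured by qRT-PCR, normalized to GAPDH, as fold over control.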

Series [14] shares this target. Put plainly: Activation of Nrf2 in human LO2 cells cotreated with Nrf2 siRNA assessed as increase in GCLM mRNA expression level at 20 uM by qRT-PCR analysis. Type of series: cell-based. In outline:
as §4

Series [15] shares this target. Put plainly: Activation of Nrf2 in human HepG2-ARE-C8 cells assessed as induction of ARE-mediated luciferase activity at 1 uM after 24 hrs by luciferase reporter gene assay relative to control. The class given is cell-based. In outline: as §3
In series [16] the test system is Mus musculus. Nature of the series: Hepatoprotective activity against APAP-induced liver injury in C57BL/6 mouse assessed as decrease in APAP-induced cell necrosis administered ip for 7 consecutive days followed by APAP challenge 1 hr post last compound dose and measured after 24 hrs by hematoxylin/eosin staining based assay. The class given is functional, organism-based. In outline: as §1

Activity calls are given as the source filed them. The rule behind the calls is not given here.

For orientation: logD means lipophilicity at a set pH, counting ionised and neutral species. Low readings indicate lower lipophilicity, high ones higher lipophilicity. As for `Cc1ccc(-c2noc(-c3ccc(F)c(F)c3)n2)cn1`, the outcome (in the series on Mus musculus [1]; in the series on Mus musculus [2]; in the series with Mus musculus [8]; in series [13]; in series [14]) was Active. Also, the Activity result in series [3] was “Dose-dependent effect”; in the series with Mus musculus [4] it was “Dose-dependent effect”; in the series on Mus musculus [5], “Dose-dependent effect”; in [6], “Dose-dependent effect”; in series [7] it was 2.75; in the series on Mus musculus [9] it was “Dose-dependent effect”. The Activity entry in series [10] is “Dose-dependent effect”; in series [11] it was 59.5; in series [15], 16.1; in the series with Mus musculus [16], “Dose-dependent effect”. In series [12], this compound returned a pH-dependent lipophilicity (logD) of 3.07.

These data come from ChEMBL document CHEMBL4265908, “Structure-activity and structure-property relationships of novel Nrf2 activators with a 1,2,4-oxadiazole core and their therapeutic effects on acetaminophen (APAP)-induced acute liver injury” (Eur J Med Chem, 2018).
